From publication PMC10249145 (Cardiovascular & hematological agents in medicinal chemistry, 2023)

Assays:
human FXIIa = target: T1, human FXIIa (Homo sapiens, UniProt P00748); assay: Direct inhibition of human FXIIa, chromogenic substrate hydrolysis assay; format: biochemical; details: for DeltaY (efficacy of inhibition) / HS (Hill slope): pH 7.4, 37 °C; for DeltaY (efficacy of inhibition) / HS (Hill slope) / IC50: ± 1 S.E.; for IC50: Tris-HCl buffer pH 7.4, 37 °C
T1 sequence (P00748 20-615): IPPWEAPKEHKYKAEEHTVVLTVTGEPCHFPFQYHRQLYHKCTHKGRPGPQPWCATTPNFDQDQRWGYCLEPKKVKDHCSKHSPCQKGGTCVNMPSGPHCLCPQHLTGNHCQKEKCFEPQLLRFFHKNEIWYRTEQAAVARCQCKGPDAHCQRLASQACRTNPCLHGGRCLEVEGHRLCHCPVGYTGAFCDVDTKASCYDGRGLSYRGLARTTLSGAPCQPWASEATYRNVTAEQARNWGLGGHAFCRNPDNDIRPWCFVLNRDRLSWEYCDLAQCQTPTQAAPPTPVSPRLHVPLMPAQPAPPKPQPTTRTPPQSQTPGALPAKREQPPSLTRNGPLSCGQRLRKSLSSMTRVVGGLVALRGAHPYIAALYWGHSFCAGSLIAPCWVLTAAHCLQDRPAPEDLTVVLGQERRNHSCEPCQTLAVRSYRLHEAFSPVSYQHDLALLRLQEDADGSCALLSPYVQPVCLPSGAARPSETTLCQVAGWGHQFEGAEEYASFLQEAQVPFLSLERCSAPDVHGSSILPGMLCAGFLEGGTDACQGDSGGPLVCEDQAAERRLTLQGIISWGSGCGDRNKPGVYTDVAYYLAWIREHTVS
In short: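 Human FXIIa (stock 200 nM) was preincubated for 5 min with test compound or vehicle in Tris-HCl pH 7.4 with NaCl, 2.5 mM CaCl2, 0.1% PEG8000 and 0.02% Tween80 at 37 °C. Spectrozyme FXIIa (stock 5 mM) was then added. Twelve in-well concentrations (500–0.0025 μM) were tested. Residual activity was taken from the initial A405 rate, and a logistic fit gave IC50, efficacy and Hill slope (±1 S.E.).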

human plasma [1] = details: normal human plasma, positive controls; cited from earlier work
human plasma [2] = details: normal human plasma, positive controls; cited from earlier work; remark: listed apart in the source

CC(C)(C)c1ccc(C(=O)n2ncnc2N)cc1 [Inhibitor 3, (5-amino-1H-1,2,4-triazol-1-yl)(4-(tert-butyl)phenyl)methanone]
decrease in the inhibition potency (human FXIIa; FXIIa IC50 relative to inhibitor 1): 77.5 fold | DeltaY (efficacy of inhibition) (human FXIIa; human FXIIa): 82.1 ± 8.1% | HS (Hill slope) (human FXIIa; human FXIIa): 1.37 ± 0.69

CC(C)(C)c1ccc(C(=O)n2nc(C(=O)O)nc2N)cc1 [Inhibitor 4, 5-amino-1-(4-(tert-butyl)benzoyl)-1H-1,2,4-triazole-3-carboxylic acid]
IC50 (human FXIIa; IC50, human FXIIa): 699 µM | DeltaY (efficacy of inhibition) (human FXIIa; human FXIIa): 122.4 ± 23.4% | HS (Hill slope) (human FXIIa; human FXIIa): 1.05 ± 0.55

O=C(NC[C@H]1CN(c2ccc(N3CCOCC3=O)cc2)C(=O)O1)c1ccc(Cl)s1 [Rivaroxaban]
APTT (EC×1.5) (human plasma [1]): ~0.06 µM | PT (EC×1.5) (human plasma [2]): ~0.08 µM

CNC(=O)c1nc(N)n(C(=O)c2ccc(C(C)(C)C)cc2)n1 [Inhibitor 5, 5-amino-1-(4-(tert-butyl)benzoyl)-N-methyl-1-1H-1,2,4-triazole-3-carboxamide]
IC50 (human FXIIa; human FXIIa): 340 ± 30.5 µM | DeltaY (efficacy of inhibition) (human FXIIa; human FXIIa): 103 ± 5% | HS (Hill slope) (human FXIIa; human FXIIa): 1.26 ± 0.27
